Values after ≈ are worked out from the molar mass of the structure shown.
Columns and labels:
[1] = Inhibition of transglycosylase assessed as inhibition of NBD- labelled lipid II polymerization
Outline: (§1)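 100 µM NBD-labelled lipid II incubated 30 min with full-length PBP (EC, SA or Mtb) and 10 ng/µl N-acetylmuramidase in 50 mM Tris-HCl pH 8.0, 10 mM MgCl2, 0.1% Triton X-100, 10% DMSO, 15% MeOH. Supernatant run on anion-exchange HPLC with 20 mM–0.5 M ammonium acetate gradient. Inhibition calculated from substrate peak-area percentage. IC50 determined. S. aureus strains share one SA enzyme.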

Staphylococcus aureus [2] = assay: Antimicrobial activity against oxacillin- and methicillin-resistant Staphylococcus aureus isolate Sa-OXA-R2 after 18 to 24 hrs by alamar blue assay; format: functional
Outline: (§2)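 Broth microdilution per NCCLS standard, Mueller-Hinton broth, 8-point twofold dilutions; exponentially growing cells at 5 10^5 cells/ml with compound, 18–24 h at 37 C; 20% Alamar blue added, fluorescence read; MIC90 taken as lowest concentration preventing at least 90% growth.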

Staphylococcus aureus [3] = assay: Antimicrobial activity against methicillin-resistant Staphylococcus aureus ATCC 33592 after 18 to 24 hrs by alamar blue assay; format: functional; settings: Staphylococcus aureus, ATCC 33592; for MIC: read-out: MIC; outline: as §2
[4] = test system: Mycolicibacterium smegmatis; assay: Antimicrobial activity against Mycobacterium smegmatis BCRC 11565 after 18 to 24 hrs by alamar blue assay; format: functional; settings: Mycolicibacterium smegmatis, BCRC 11565; for MIC: read-out: MIC
Outline: (§3)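 Broth microdilution per NCCLS in Mueller-Hinton broth, 8-point twofold dilutions, 384-well format. Exponential-phase cells at 5 × 10^5 cells/ml incubated with compound 18–24 h at 37 °C, then 20% Alamar blue added and fluorescence read. MIC90 taken as the lowest concentration preventing at least 90% bacterial growth.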

[5] = Inhibition of transglycosylase in Staphylococcus aureus ATCC 29213 assessed as inhibition of NBD- labelled lipid II polymerization; outline: as §1
[6] = test system: Stenotrophomonas maltophilia; assay: Antimicrobial activity against Stenotrophomonas maltophilia ATCC 13637 after 18 to 24 hrs by alamar blue assay; format: functional; settings: Stenotrophomonas maltophilia, ATCC 13637; read-out: MIC; outline: as §3
[7] = Inhibition of transglycosylase in Escherichia coli ATCC […] assessed as inhibition of NBD- labelled lipid II polymerization; outline: as §1
Pseudomonas aeruginosa = assay: Antimicrobial activity against Pseudomonas aeruginosa ATCC 25619 after 18 to 24 hrs by alamar blue assay; format: functional; settings: Pseudomonas aeruginosa, ATCC 25619; read-out: MIC; outline: as §3
Acinetobacter baumannii = assay: Antimicrobial activity against Acinetobacter baumannii ATCC 49139 after 18 to 24 hrs by alamar blue assay; format: functional; settings: Acinetobacter baumannii, ATCC 49139; read-out: MIC; outline: as §3
Staphylococcus aureus [8] = assay: Antimicrobial activity against methicillin-resistant Staphylococcus aureus isolate NTUH4722 after 18 to 24 hrs by alamar blue assay; format: functional; outline: as §2
[9] = Displacement of fluorescein-labeled moenomycin from transglycosylase in Escherichia coli ATCC […] assessed as inhibition of lipid II polymerization after 30 mins by fluorescence anisotropy binding assay; set-up: species or system Staphylococcus aureus
Outline: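 Full-length bifunctional PBP (TGase) at 10 µg/ml mixed with 100 nM fluorescent moenomycin in 10 mM Tris, 100 mM NaCl, pH 8.0, in 1536-well plates. 1 µl of 1 mM compound stock added. 10 µM moenomycin and 2.5% DMSO served as positive and negative controls. After 30 min, drop in fluorescence anisotropy read. Ki derived from Kd and IC50. Same SA enzyme serves all S. aureus strains.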

Bacillus subtilis = assay: Antimicrobial activity against Bacillus subtilis ATCC 23857 after 18 to 24 hrs by alamar blue assay; format: functional; outline: as §3
Serratia marcescens = assay: Antimicrobial activity against Serratia marcescens ATCC 14756 after 18 to 24 hrs by alamar blue assay; format: functional; settings: Serratia marcescens, ATCC 14756; read-out: MIC; outline: as §3
[10] = Inhibition of transglycosylase in Staphylococcus aureus ATCC 33592 assessed as inhibition of NBD- labelled lipid II polymerization; outline: as §1
[11] = Inhibition of transglycosylase in Staphylococcus aureus isolate NTUH4722 assessed as inhibition of NBD- labelled lipid II polymerization; outline: as §1
Escherichia coli = assay: Antimicrobial activity against Escherichia coli ATCC […] after 18 to 24 hrs by alamar blue assay; format: functional; settings: Escherichia coli; for MIC: read-out: MIC; outline: as §3
[12] = Inhibition of transglycosylase in Staphylococcus aureus isolate Sa-OXA-R2 assessed as inhibition of NBD- labelled lipid II polymerization; outline: as §1
Staphylococcus aureus [13] = assay: Antimicrobial activity against wild-type Staphylococcus aureus ATCC 29213 after 18 to 24 hrs by alamar blue assay; settings: Staphylococcus aureus, ATCC 29213
[14] = Displacement of fluorescein-labeled moenomycin from transglycosylase at 100 uM after 30 mins by fluorescence anisotropy binding assay
Staphylococcus aureus [15] = assay: Antimicrobial activity against Staphylococcus aureus ATCC 29213 after 18 to 24 hrs by alamar blue assay
[16] = Inhibition of transglycosylase assessed as inhibition of NBD- labelled lipid II polymerization at 100 uM; outline: as §1

SMILES: O=C(c1ccc(Cl)cc1)c1ccc(Oc2ccc(Cl)cc2)c(NC(=O)c2cc(I)cc(I)c2O)c1
- IC90 [1]: < 25 µM
- MIC90 (Staphylococcus aureus [2]): 11 µM (≈ 8.03 µg/mL)
- MIC90 (Staphylococcus aureus [3]): 5.5 µM (≈ 4.02 µg/mL)
- MIC90 [4]: 44 µM (≈ 32.1 µg/mL)
- IC50 [5]: 9.3 µM
- MIC [6]: 16 µg/mL (≈ 21.9 µM)
- IC50 [7]: 2.1 µM
- MIC (Pseudomonas aeruginosa): 16 µg/mL (≈ 21.9 µM)
- MIC (Acinetobacter baumannii): 16 µg/mL (≈ 21.9 µM)
- MIC90 (Staphylococcus aureus [8]): 11 µM (≈ 8.03 µg/mL)
- Ki [9]: 68 µM
- MIC (Bacillus subtilis): < 0.03 µg/mL
- MIC (Serratia marcescens): 16 µg/mL (≈ 21.9 µM)
- IC50 [10]: 9.3 µM
- IC50 [11]: 9.3 µM
- MIC90 (Escherichia coli): > 512 µM
- IC50 [12]: 9.3 µM
- MIC90 (Staphylococcus aureus [13]): 11 µM (≈ 8.03 µg/mL)

SMILES: COc1cccc(-c2coc3c(C)c4oc(=O)c(CCC(=O)O)c(C)c4cc23)c1
- inhibition [14]: 90%
- MIC (Staphylococcus aureus [2]): 2.5 µg/mL (≈ 6.37 µM)
- MIC (Staphylococcus aureus [3]): 2.5 µg/mL (≈ 6.37 µM)
- MIC [4]: 1 µg/mL (≈ 2.55 µM)
- MIC (Staphylococcus aureus [15]): 2.5 µg/mL (≈ 6.37 µM)
- MIC [6]: > 256 µg/mL
- MIC (Pseudomonas aeruginosa): > 256 µg/mL
- MIC (Acinetobacter baumannii): > 256 µg/mL
- MIC (Staphylococcus aureus [8]): 2.5 µg/mL (≈ 6.37 µM)
- MIC (Bacillus subtilis): > 64 µg/mL
- MIC (Serratia marcescens): > 256 µg/mL
- inhibition [16]: 0%
- MIC (Escherichia coli): > 256 µg/mL

SMILES: CCN(CC)c1cc(C)c2cc(NC(=O)c3ccc([N+](=O)[O-])o3)ccc2n1
- inhibition [14]: 90%
- MIC (Staphylococcus aureus [2]): > 4 µg/mL
- MIC (Staphylococcus aureus [3]): > 4 µg/mL
- MIC [4]: 0.5 µg/mL (≈ 1.36 µM)
- MIC (Staphylococcus aureus [15]): 2 µg/mL (≈ 5.43 µM)
- MIC [6]: 32 µg/mL (≈ 86.9 µM)
- MIC (Pseudomonas aeruginosa): 128 µg/mL (≈ 347 µM)
- MIC (Acinetobacter baumannii): 12 µg/mL (≈ 32.6 µM)
- MIC (Staphylococcus aureus [8]): > 4 µg/mL
- MIC (Bacillus subtilis): 0.06 µg/mL (≈ 0.163 µM)
- MIC (Serratia marcescens): 32 µg/mL (≈ 86.9 µM)
- inhibition [16]: 0%
- MIC (Escherichia coli): 256 µg/mL (≈ 695 µM)

SMILES: Cc1ccc(Nc2nc3nonc3nc2Nc2cccc(C(F)(F)F)c2)cc1Cl
- inhibition [14]: 90%
- inhibition [16]: 0%

SMILES: CN1C(=O)c2ccccc2Sc2ccc(NC(=O)c3ccc([N+](=O)[O-])o3)cc21
- inhibition [14]: 91%
- MIC (Staphylococcus aureus [2]): 2 µg/mL (≈ 5.06 µM)
- MIC (Staphylococcus aureus [3]): 1 µg/mL (≈ 2.53 µM)
- MIC [4]: 0.5 µg/mL (≈ 1.26 µM)
- MIC (Staphylococcus aureus [15]): 2 µg/mL (≈ 5.06 µM)
- MIC [6]: 32 µg/mL (≈ 80.9 µM)
- MIC (Pseudomonas aeruginosa): 128 µg/mL (≈ 324 µM)
- MIC (Acinetobacter baumannii): 12 µg/mL (≈ 30.3 µM)
- MIC (Staphylococcus aureus [8]): 0.5 µg/mL (≈ 1.26 µM)
- MIC (Bacillus subtilis): 0.06 µg/mL (≈ 0.152 µM)
- MIC (Serratia marcescens): 32 µg/mL (≈ 80.9 µM)
- inhibition [16]: 0%
- MIC (Escherichia coli): 256 µg/mL (≈ 647 µM)

SMILES: O=C(Nc1ccc(Cl)c(Cl)c1)c1ccc([N+](=O)[O-])o1
- inhibition [14]: 96%
- MIC (Staphylococcus aureus [2]): > 4 µg/mL
- MIC (Staphylococcus aureus [3]): 2 µg/mL (≈ 6.64 µM)
- MIC [4]: 0.5 µg/mL (≈ 1.66 µM)
- MIC (Staphylococcus aureus [15]): 2 µg/mL (≈ 6.64 µM)
- MIC [6]: 32 µg/mL (≈ 106 µM)
- MIC (Pseudomonas aeruginosa): 128 µg/mL (≈ 425 µM)
- MIC (Acinetobacter baumannii): 12 µg/mL (≈ 39.9 µM)
- MIC (Staphylococcus aureus [8]): 4 µg/mL (≈ 13.3 µM)
- MIC (Bacillus subtilis): 0.06 µg/mL (≈ 0.199 µM)
- MIC (Serratia marcescens): 32 µg/mL (≈ 106 µM)
- inhibition [16]: 0%
- MIC (Escherichia coli): 256 µg/mL (≈ 850 µM)

SMILES: CCc1ccc2oc(-c3cccc(NC(=O)c4ccc([N+](=O)[O-])o4)c3)nc2c1
- MIC90 (Staphylococcus aureus [2]): 1 µM (≈ 0.377 µg/mL)
- MIC90 (Staphylococcus aureus [3]): 0.5 µM (≈ 0.189 µg/mL)
- MIC90 [4]: 0.5 µM (≈ 0.189 µg/mL)
- MIC [6]: 32 µg/mL (≈ 84.8 µM)
- IC50 [7]: 30.3 µM
- MIC (Pseudomonas aeruginosa): 128 µg/mL (≈ 339 µM)
- MIC (Acinetobacter baumannii): 12 µg/mL (≈ 31.8 µM)
- MIC90 (Staphylococcus aureus [8]): 1 µM (≈ 0.377 µg/mL)
- Ki [9]: 98 µM
- MIC (Bacillus subtilis): 0.06 µg/mL (≈ 0.159 µM)
- MIC (Serratia marcescens): 32 µg/mL (≈ 84.8 µM)
- MIC90 (Escherichia coli): > 512 µM
- MIC90 (Staphylococcus aureus [13]): 1 µM (≈ 0.377 µg/mL)

SMILES: O=C(Nc1cccc2cccnc12)c1ccc([N+](=O)[O-])o1
- inhibition [14]: 90%
- MIC (Staphylococcus aureus [2]): 2 µg/mL (≈ 7.06 µM)
- MIC (Staphylococcus aureus [3]): 2 µg/mL (≈ 7.06 µM)
- MIC [4]: 0.5 µg/mL (≈ 1.77 µM)
- MIC (Staphylococcus aureus [15]): 2 µg/mL (≈ 7.06 µM)
- MIC [6]: 32 µg/mL (≈ 113 µM)
- MIC (Pseudomonas aeruginosa): 128 µg/mL (≈ 452 µM)
- MIC (Acinetobacter baumannii): 12 µg/mL (≈ 42.4 µM)
- MIC (Staphylococcus aureus [8]): 2 µg/mL (≈ 7.06 µM)
- MIC (Bacillus subtilis): 0.06 µg/mL (≈ 0.212 µM)
- MIC (Serratia marcescens): 32 µg/mL (≈ 113 µM)
- inhibition [16]: 0%
- MIC (Escherichia coli): 256 µg/mL (≈ 904 µM)

SMILES: Cc1c(CCC(=O)O)c(=O)oc2c(C)c3occ(-c4ccc(Cl)cc4)c3cc12
- inhibition [14]: 97%
- MIC (Staphylococcus aureus [2]): 2.5 µg/mL (≈ 6.3 µM)
- MIC (Staphylococcus aureus [3]): 1.25 µg/mL (≈ 3.15 µM)
- MIC [4]: 1 µg/mL (≈ 2.52 µM)
- MIC (Staphylococcus aureus [15]): 2.5 µg/mL (≈ 6.3 µM)
- MIC [6]: > 256 µg/mL
- MIC (Pseudomonas aeruginosa): > 256 µg/mL
- MIC (Acinetobacter baumannii): > 256 µg/mL
- MIC (Staphylococcus aureus [8]): 2.5 µg/mL (≈ 6.3 µM)
- MIC (Bacillus subtilis): > 64 µg/mL
- MIC (Serratia marcescens): > 256 µg/mL
- inhibition [16]: 0%
- MIC (Escherichia coli): > 256 µg/mL

SMILES: Cc1ccc(OC(=O)c2cc(-c3ccc(C)c(C)c3)on2)c(C)c1
- inhibition [14]: 95%
- inhibition [16]: 0%

— ChEMBL document CHEMBL1629439, “High-throughput identification of antibacterials against methicillin-resistant Staphylococcus aureus (MRSA) and the transglycosylase” (Bioorg Med Chem, 2010)
